In the library only some 8.4% were active in any assay of this set; here they are far more common.
Ecoli WT expand – E. coli BW25113 growth inhibition, expanded screen. OD600 absorbance. growth inhibition, % at 100 µM. hit rate 0.15% among 98,000. AID 710;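 active = growth inhibition above about 50% at one test dose, limit read from the data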;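 also: growth measured after 20 h incubation at 37 °C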
Cav3 T inh – inhibitors of human Cav3.2 T-type calcium channel; O95180; B-score at 10 µM; hit rate 4% among 100,000; Cav3.2-expressing cells, Fluo-4 calcium fluorescence FDSS; stronger effect = lower value;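 active = single-dose well whose peak fluorescence ratio is a statistical outlier from its plate by either plate-standardised score or position-corrected B-score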
PostGolgi ctrl – growth of the yeast control strain, post-Golgi counter-screen. efflux-deficient yeast background strain, growth absorbance A615, 16 h. inhibition, % at 10 µM. hit rate 5% among 98,000
tolC growth inh – blocks growth of E. coli BW25113 tolC mutant; OD615; hit rate 2.2% among 65,000; growth inhibition, % at 10 µM (by protocol);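 active = growth inhibition at or above a cutoff equal to the mean over every tested compound plus 3 SD, cut at about 60% in these data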;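 also: growth measured after 20 h incubation at 37 °C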
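test system = E. coli BW25113 ΔtolC::kan bacteria | medium = LB with kanamycin 50 µg/mL | signal = OD at 615 nm | schedule = 37 °C, 20 h exposure | evaluation = % inhibition of E. coli growth | compound dosing = one dose of 10 µM final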
PostGolgi yeast – growth inhibition of a yeast mutant, post-Golgi transport screen; hit rate 0.9% among 98,000; post-Golgi transport phenotypic cell assay; inhibition, % at 10 µM;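 also: yeast cells grown in 1536-well plates; yeast grown about 18 h at 30C before absorbance read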
Of the large screens only hits and unclear results are named; the others gave an inactive call. Rule as the data show it, unless noted: active = inhibition above about 30%; inactive = the rest.

CCCCOc1ccc(S(=O)(=O)Nc2cc(OC)ccc2OC)cc1	PostGolgi ctrl 51, tolC growth inh 70
COc1ccc(-c2nnc3c4ccccc4c(C)nn23)cc1	PostGolgi ctrl 44 (no result: tolC growth inh)
O=S(=O)(c1ccc(Cl)cc1)N1CCCC1c1nc2ccccc2s1 (stereo not drawn)	Cav3 T inh -4.5 (no result: tolC growth inh)
CC(=O)N(C)C1(c2nnnn2CCOC(=O)Nc2cccc3ccccc23)CCCC1	none
Cc1nc2ccccc2c(=O)n1NC(=O)c1ccc(F)cc1Cl	none
O=c1c2c3c(sc2nc2n1CCCS2)CCCC3	none
O=C(NCCc1csc(-c2ccc(C(F)(F)F)cc2)n1)c1cccs1	Cav3 T inh -6.12, PostGolgi ctrl 82.3 (no result: tolC growth inh)
COc1ccc(/C(O)=C2\C(=O)C(=O)N(CC3CCCO3)C2c2cc(OC)ccc2OC)cc1 (stereo not drawn)	tolC growth inh 100
CC(C)(C)C(=O)NCCCc1nc2ccccc2n1CCCOc1ccc(Cl)cc1	Cav3 T inh -6.7 (no result: tolC growth inh)
C=CCNC(=O)C1CC(=O)N(c2ccc(OCC(=O)Nc3ccccc3)cc2)C1 (stereo not drawn)	none
Cc1cccc(N(CC(=O)NCCSCc2ccco2)S(=O)(=O)c2ccccc2)c1	Cav3 T inh -4.1 (no result: tolC growth inh)
COc1ccccc1N1CCN(C(=O)CSc2ccccc2)CC1	none (no result: tolC growth inh)
COc1ccc(-c2cc(C(F)(F)F)nc(-n3cc(Cl)cn3)n2)cc1	PostGolgi ctrl 41 (no result: tolC growth inh)
CCOC(=O)c1cnn(CCOC(=O)C2CC2)c1NC(=O)C1CC1	Cav3 T inh -3.6
O=C1c2ccccc2NC(c2ccc(Cl)cc2Cl)N1Cc1ccccc1 (stereo not drawn)	Cav3 T inh -5.3, PostGolgi ctrl 36 (no result: tolC growth inh)
O=C(Cc1ccccc1)NC(Nc1cccc2ccccc12)C(Cl)(Cl)Cl (stereo not drawn)	none (no result: tolC growth inh)
CCCCCCc1cc2cc(C(N)=O)c(=N)oc2cc1O	Cav3 T inh -11 (no result: tolC growth inh)
O=C(c1ccccc1)c1ccccc1N/C=C/c1nnnn1-c1ccccc1	PostGolgi ctrl 35 (no result: tolC growth inh)
N#C/C(=C(/O)c1ccco1)c1nc2ccccc2s1	none (no result: tolC growth inh)
CCSc1nnc(NC(=O)CSc2nnc(-c3c[nH]c4ccccc34)n2C)s1	none
COc1ccc(-n2c(Cc3cccn3C)nnc2SCC(=O)Nc2ccc(C)cc2C)cc1	Cav3 T inh -6.3
CCCOC(=O)c1ccc(Oc2cn[nH]c2-c2ccc(OC)cc2O)cc1	PostGolgi ctrl 43, tolC growth inh 95 (no result: Cav3 T inh)
CCC(C)/C=C/C1=CC2=C(Cl)C(=O)C3(C)OC(=O)C(C(=O)C(C)C(C)O)C3C2=CO1 (stereo not drawn)	none (no result: Ecoli WT expand, PostGolgi ctrl, tolC growth inh, PostGolgi yeast)
O=S(=O)(Nc1ccc(Cl)c(C(F)(F)F)c1)c1cnc[nH]1	none
COc1ccc(CCNC(=O)C(=O)NCc2ccc(C(C)C)cc2)cc1OC	Cav3 T inh -7.3 (no result: tolC growth inh)
CSc1nc(N)nc(-c2cccs2)c1C#N	none (no result: tolC growth inh)
COc1ccc(C2NC(=S)N(c3ccccc3)C(C)=C2C(=O)Nc2ccccc2)cc1 (stereo not drawn)	none (no result: tolC growth inh)
N#Cc1cc2cc3c(cc2nc1N1CCOCC1)OCO3	none
CC(=O)c1ccc(S(=O)c2ccccc2)cc1 (stereo not drawn)	none (no result: tolC growth inh)
CC1=Nc2ccccc2/C1=C/c1sc(=O)n(CC(=O)N2CCCC2)c1O	none (no result: tolC growth inh)
O=C(/C=C/c1cccs1)NC(=S)NNC(=O)Cc1cccs1	Cav3 T inh -4.2 (no result: Ecoli WT expand, PostGolgi ctrl, tolC growth inh, PostGolgi yeast)
Cc1nc(N2CCN(S(=O)(=O)c3cccc4nonc34)CC2)c2c3c(sc2n1)CCCC3	PostGolgi ctrl 59
Cc1ccc(NC(=O)N(Cc2cccnc2)Cc2ccco2)cc1C	none (no result: tolC growth inh)
c1ccc(-c2ncnc3nc4n(c23)CCC4)cc1	none
COc1ccc(NC(=O)N(CCC(C)C)C(C)c2ccccn2)c(OC)c1 (stereo not drawn)	none
CC(C)C(=O)N(c1ccc2oc(=O)sc2c1)S(=O)(=O)c1cccs1	none
O=C(Cc1ccc(Br)cc1)c1ccc(O)cc1O	Ecoli WT expand 59, Cav3 T inh -8.6, PostGolgi ctrl 30, tolC growth inh 95
CCN(CCCNC(=O)c1c(C)cc(=O)oc1C)c1ccccc1	none
Brc1ccccc1-c1nnc(COc2cccc3cccnc23)o1	PostGolgi ctrl 33 (no result: tolC growth inh)
C=CCN(c1ccc(C(=O)N2CCCC2)cc1)S(C)(=O)=O	PostGolgi ctrl 39 (no result: Cav3 T inh)

Screening data (PubChem)
